Laboratory results published in ChEMBL document CHEMBL2401701, “Notable difference in anti-HIV activity of integrase inhibitors as a consequence of geometric and enantiomeric configurations” (Bioorg Med Chem Lett, 2013).
Active and inactive are the calls of the source. The rule behind the calls is not given here.

Columns and labels:
[1] = biological target: Human immunodeficiency virus type 1 integrase (Human immunodeficiency virus 1, UniProt Q7ZJM1); experiment: (§1) Inhibition of HIV-1 integrase strand transfer activity after 1 hr by ELISA
Procedure, shortened: (§2)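 DNA substrate (20 nM final), serially diluted compound, and recombinant HIV-1 integrase were combined in 20 mM HEPES pH 7.5, 10 mM MgCl₂, 5% PEG, 0.1 mg/mL BSA, 5 mM DTT. The mix was moved to streptavidin plates for 1 h at room temperature, then washed with NaOH/NaCl/EDTA and Tris-EDTA. Detection antibody was applied for 1 h at 37 °C, followed by TMB for 10 min and absorbance at 450 nm.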

[2] = Cytotoxicity against human MAGI cells by MTS assay; type: cell-based
[3] = system: Human immunodeficiency virus 1; experiment: Antiviral activity against Human immunodeficiency virus 1 NL4-3 infected in human MAGI cells after 6 days by beta-galactosidase reporter gene assay; type: functional, organism-based; conditions: Human immunodeficiency virus 1, NL4-3, MAGI, 144 h
Procedure, shortened: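 MAGI cells carrying an LTR-β-galactosidase reporter were infected with HIV-1 in the presence of compound. After 6 days post-infection, cells were lysed and β-galactosidase activity was read by chemiluminescence. Values are means of three determinations.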

[4] = biological target: Human immunodeficiency virus type 1 integrase (Human immunodeficiency virus 1) (UniProt Q7ZJM1); experiment: as §1; procedure, shortened: as §2
CYP3A4 [5] = biological target: T1, CYP3A4 (Homo sapiens, UniProt P08684); experiment: Activity at CYP3A4 in human liver microsomes using triazolam as substrate at 25 uM preincubated for 3 mins prior to NADPH addition by HPLC-UV analysis relative to control; type: ADME, Microsome; conditions: probe triazolam, read-out: Activity
Procedure, shortened: (§3)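 Pooled mixed-gender human liver microsomes in 100 mM potassium phosphate (pH 7.4) with 5 mM MgCl₂, probe substrate at its Km-based level, and test compound. Final volume 100 µL. Preincubated 3 min at 37 °C, then started with 2 mM NADPH (final). Metabolite was read by HPLC-UV: 6β-hydroxytestosterone at 254 nm, 4-hydroxytriazolam at 260 nm, dextrorphan at 278 nm. Activity is given as % of control (100%), mean ± SD of three.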

CYP3A4 [6] = biological target: T1, CYP3A4; experiment: Activity at CYP3A4 in human liver microsomes using triazolam as substrate at 50 uM preincubated for 3 mins prior to NADPH addition by HPLC-UV analysis relative to control; type: ADME, Microsome; conditions: probe triazolam, read-out: Activity; procedure, shortened: as §3
CYP3A4 [7] = biological target: T1, CYP3A4; experiment: Activity at CYP3A4 in human liver microsomes using testosterone as substrate at 12.5 uM preincubated for 3 mins prior to NADPH addition by HPLC-UV analysis relative to control; type: ADME, Microsome; conditions: probe testosterone, read-out: Activity; procedure, shortened: as §3
Liver microsomes [8] = experiment: Metabolic stability in human liver microsomes assessed as retention time of metabolite at 50 uM by HPLC-UV analysis; type: ADME, Microsome
Procedure, shortened: (§4)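 Pooled mixed-gender human liver microsomes (0.5 mg/mL protein) were incubated with 2 mM NADPH, 0.5 U/mL G-6-P-DH, 5 mM MgCl₂ and 5 mM G-6-P in 100 mM potassium phosphate pH 7.4. After 3 min preincubation at 37 °C, NADPH was added to start the reaction, which ran 60 min. Samples taken at 0, 15, 30, 45 and 60 min were quenched with ice-cold acetonitrile, then run on reversed-phase C18 HPLC (phosphate pH 6.5/acetonitrile gradient) with UV at 360 nm. Data are mean ± SD of three.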

CYP2D6 [9] = biological target: T2, CYP2D6 (Homo sapiens, UniProt P10635); experiment: Activity at CYP2D6 in human liver microsomes using dextromethorphan as substrate at 25 uM preincubated for 3 mins prior to NADPH addition by HPLC-UV analysis relative to control; type: ADME, Microsome; conditions: probe dextromethorphan, read-out: Activity; procedure, shortened: as §3
Liver microsomes [10] = experiment: Metabolic stability in human liver microsomes assessed as retention time of parent compound at 50 uM by HPLC-UV analysis; type: ADME, Microsome; procedure, shortened: as §4
CYP2D6 [11] = biological target: T2, CYP2D6; experiment: Activity at CYP2D6 in human liver microsomes using dextromethorphan as substrate at 12.5 uM preincubated for 3 mins prior to NADPH addition by HPLC-UV analysis relative to control; type: ADME, Microsome; conditions: probe dextromethorphan, read-out: Activity; procedure, shortened: as §3
CYP3A4 [12] = biological target: T1, CYP3A4; experiment: Activity at CYP3A4 in human liver microsomes using testosterone as substrate at 25 uM preincubated for 3 mins prior to NADPH addition by HPLC-UV analysis relative to control; type: ADME, Microsome; conditions: probe testosterone, read-out: Activity; procedure, shortened: as §3
[13] = Half life in human liver microsomes at 50 uM preincubated for 3 mins prior to NADPH addition measured after 60 mins by HPLC analysis; type: ADME, Microsome; procedure, shortened: as §4
CYP2D6 [14] = biological target: T2, CYP2D6; experiment: Activity at CYP2D6 in human liver microsomes using dextromethorphan as substrate at 50 uM preincubated for 3 mins prior to NADPH addition by HPLC-UV analysis relative to control; type: ADME, Microsome; conditions: probe dextromethorphan, read-out: Activity; procedure, shortened: as §3
CYP3A4 [15] = biological target: T1, CYP3A4; experiment: Activity at CYP3A4 in human liver microsomes using triazolam as substrate at 12.5 uM preincubated for 3 mins prior to NADPH addition by HPLC-UV analysis relative to control; type: ADME, Microsome; conditions: probe triazolam, read-out: Activity; procedure, shortened: as §3

T1 sequence (P08684 whole entry): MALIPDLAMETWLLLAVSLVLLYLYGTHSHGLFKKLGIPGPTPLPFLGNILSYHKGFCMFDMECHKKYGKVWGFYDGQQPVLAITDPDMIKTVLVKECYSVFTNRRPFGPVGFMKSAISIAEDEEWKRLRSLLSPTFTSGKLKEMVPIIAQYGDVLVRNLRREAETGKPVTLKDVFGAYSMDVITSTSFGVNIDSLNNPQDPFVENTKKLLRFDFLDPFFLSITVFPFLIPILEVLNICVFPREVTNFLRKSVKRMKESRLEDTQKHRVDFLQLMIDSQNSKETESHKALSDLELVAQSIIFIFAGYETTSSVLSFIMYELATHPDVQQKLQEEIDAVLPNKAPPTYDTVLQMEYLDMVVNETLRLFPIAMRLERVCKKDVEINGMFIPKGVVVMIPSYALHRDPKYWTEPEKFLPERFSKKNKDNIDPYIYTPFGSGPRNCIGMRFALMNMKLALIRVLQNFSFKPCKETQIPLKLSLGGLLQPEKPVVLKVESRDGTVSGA
T2 sequence (P10635 whole entry): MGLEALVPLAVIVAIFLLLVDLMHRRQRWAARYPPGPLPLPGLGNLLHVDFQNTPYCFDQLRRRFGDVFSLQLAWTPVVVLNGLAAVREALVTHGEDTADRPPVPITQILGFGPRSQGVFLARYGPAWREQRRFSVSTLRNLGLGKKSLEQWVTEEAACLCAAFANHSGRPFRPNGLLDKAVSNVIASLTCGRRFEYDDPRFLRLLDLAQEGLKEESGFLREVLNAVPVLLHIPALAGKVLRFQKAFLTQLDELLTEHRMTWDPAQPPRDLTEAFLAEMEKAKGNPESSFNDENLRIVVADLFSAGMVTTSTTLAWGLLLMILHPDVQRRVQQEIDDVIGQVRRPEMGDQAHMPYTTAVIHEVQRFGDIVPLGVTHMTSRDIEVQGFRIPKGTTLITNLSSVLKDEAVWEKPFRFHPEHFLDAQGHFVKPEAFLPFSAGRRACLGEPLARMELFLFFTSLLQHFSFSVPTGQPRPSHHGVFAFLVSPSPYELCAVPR
Sequence of Human immunodeficiency virus type 1 integrase (Human immunodeficiency virus 1) (Q7ZJM1 as listed by the source): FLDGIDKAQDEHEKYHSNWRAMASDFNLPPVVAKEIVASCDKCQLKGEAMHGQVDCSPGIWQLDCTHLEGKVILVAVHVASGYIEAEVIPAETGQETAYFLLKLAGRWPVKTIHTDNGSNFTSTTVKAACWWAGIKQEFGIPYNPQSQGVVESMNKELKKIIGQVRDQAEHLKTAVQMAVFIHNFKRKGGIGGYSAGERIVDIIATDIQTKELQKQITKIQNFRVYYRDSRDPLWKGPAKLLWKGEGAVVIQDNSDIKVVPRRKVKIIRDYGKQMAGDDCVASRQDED
Sequence of Human immunodeficiency virus type 1 integrase (Q7ZJM1 whole entry): as the sequence (Q7ZJM1 as listed by the source) above

## O=C(/C=C(\O)c1cc(Cc2ccc(F)cc2F)cn(Cc2ccccc2F)c1=O)C(=O)N[C@@H]1CCC[C@H]1O (racemic)
[1]
  IC50: 48 nM

## O=C(/C=C(\O)c1cc(Cc2ccc(F)cc2F)cn(Cc2ccccc2F)c1=O)C(=O)N[C@@H]1CCC[C@H]1O
[2]
  CC50: 137000 nM
[3]
  EC50: 42.2 nM
  EC90: 871 nM

## O=C(/C=C(\O)c1cc(Cc2ccc(F)cc2F)cn(Cc2ccccc2F)c1=O)C(=O)N[C@@H]1CCC[C@@H]1O (racemic)
[4]
  inhibition: inactive

## O=C(/C=C(\O)c1cc(Cc2ccc(F)cc2F)cn(Cc2ccccc2F)c1=O)C(=O)N[C@H]1CCC[C@@H]1O
CYP3A4 [5]
  activity at 25 µM: 98%
[2]
  CC50: 40400 nM
CYP3A4 [6]
  activity at 50 µM: 100%
[3]
  EC50: 25.1 nM
  EC90: 415 nM
CYP3A4 [7]
  activity at 12.5 µM: 109%
Liver microsomes [8]
  Retention_time: 9.1 min
CYP2D6 [9]
  activity at 25 µM: 87%
Liver microsomes [10]
  Retention_time: 10.48 min
CYP2D6 [11]
  activity at 12.5 µM: 86%
CYP3A4 [12]
  activity at 25 µM: 97%
[13]
  half-life at 50 µM: 2 h
CYP2D6 [14]
  activity at 50 µM: 87%
CYP3A4 [15]
  activity at 12.5 µM: 124%
